# Hits are enriched below; roughly 2.3% of the tested compounds scored in any of these assays.
# GalR3 antag = blocks the human galanin receptor 3. HEK293 GalR3-CNG cAMP membrane potential fluorescence; galR3 body fused to GalR1 C-terminus. AID 651719. inhibition, % at 3 µM. hit rate 0.44% among 360,000. O60755;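 active means inhibition above the screen-wide average plus 3 SD, cut at about 13% in these data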;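 further: forskolin and galanin both at EC90 stimulate the cells; cAMP rise reported by CNG channel membrane potential dye signal; 0% = forskolin plus galanin with DMSO and 100% = forskolin alone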
# Target sequence (O60755 1-299 limits assumed): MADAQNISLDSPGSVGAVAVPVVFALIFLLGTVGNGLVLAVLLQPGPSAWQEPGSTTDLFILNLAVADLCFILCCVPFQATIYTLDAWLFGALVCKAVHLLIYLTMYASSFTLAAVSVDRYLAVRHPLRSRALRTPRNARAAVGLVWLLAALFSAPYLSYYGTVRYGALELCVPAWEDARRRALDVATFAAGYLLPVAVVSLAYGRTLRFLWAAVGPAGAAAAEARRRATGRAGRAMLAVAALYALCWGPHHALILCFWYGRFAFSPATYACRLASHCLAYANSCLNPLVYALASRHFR
# CHT allo act = allosterically activates the human high affinity choline transporter; Q9GZV3; CHT-expressing cells, membrane potential dye, choline EC20; stronger effect = higher value; LV-AA mutant CHT in HEK293 cells; B-score at 10 µM; hit rate 0.49% among 310,000;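 active means initial fluorescence not abnormally high and integrated response B-score, plate-corrected, over 3 SD above library mean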
# NR2E3 ag-1 = activates human NR2E3 receptor | Q9Y5X4 | CHO-S Gal4-NCOR/VP16-NR2E3 two-hybrid, luciferase | inhibition of corepressor binding, % at 3.98 µM | hit rate 0.35% among 360,000 | AID 602229;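 active means inhibition above the mean of all tested compounds plus 3 SD, cut at about 70% in these data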;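 further: 0% = DMSO with NR2E3 transfected cells and 100% = cells lacking NR2E3 construct; higher means lower luciferase signal from less NR2E3 corepressor binding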
# CHT inh = inhibits the human high affinity choline transporter; CHT-expressing cells, membrane potential dye, choline response; stronger effect = lower value; Q9GZV3; hit rate 0.86% among 310,000; B-score at 10 µM;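 active means B-score over 3 SD under the library average, and starting fluorescence ratio not unusually high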;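 further: choline stimulus applied at its EC90 after an EC20 pre-addition; B-score computed on integrated fluorescence ratio after choline addition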
# NR2F2 inh = inhibitors of human COUP-TFII (NR2F2); hit rate 0.7% among 370,000; AID 686940; P24468; HEK293T NGFI-A luciferase reporter, luminescence; inhibition, % at 8.6 µM;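 active means inhibition above a per-plate cutoff, mean inhibition of test wells between control levels plus 3 SD, cut at about 38% in these data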;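 further: cells cotransfected with COUP-TFII expression vector driving the NGFI-A reporter; 0% = median of COUP-TF2 test wells and 100% = reporter-only cells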
# Target sequence (P24468 whole entry, looked up): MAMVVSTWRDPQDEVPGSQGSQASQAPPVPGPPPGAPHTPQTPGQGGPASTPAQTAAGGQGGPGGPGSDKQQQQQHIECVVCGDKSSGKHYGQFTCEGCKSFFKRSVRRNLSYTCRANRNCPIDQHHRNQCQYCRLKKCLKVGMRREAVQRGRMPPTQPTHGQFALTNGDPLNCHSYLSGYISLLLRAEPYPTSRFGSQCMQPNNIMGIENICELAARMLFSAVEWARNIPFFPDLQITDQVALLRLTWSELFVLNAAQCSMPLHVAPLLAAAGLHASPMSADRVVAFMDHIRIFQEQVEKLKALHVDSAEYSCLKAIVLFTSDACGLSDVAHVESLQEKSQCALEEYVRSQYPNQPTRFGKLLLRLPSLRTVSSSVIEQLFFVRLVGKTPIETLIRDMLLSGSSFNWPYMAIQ
# NR2E3 ag-2 = NR2E3 (human) agonism; Q9Y5X4; GST-NR2E3/biotin-RetCOR TR-FRET, 1536-well; inhibition of corepressor binding, % at 4.78 µM; hit rate 0.12% among 320,000;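 active means percent inhibition above the cutoff of mean plus 3 SD of all tested compounds, set per screening campaign, cut at about 20% in these data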;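 further: 0% = DMSO wells and 100% = biotin wells as full block of FRET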
#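 System: GST-tagged NR2E3 plus biotinylated RetCOR corepressor; Amount: 1.35 nM GST-tagged NR2E3 final; Dosing: single nominal compound dose of 4.8 µM; Schedule: 5 h incubation at 4 °C; Technique: TR-FRET with europium anti-GST and streptavidin-D2, 340 nm excitation; Controls: biotin wells as high control, 0.6% DMSO wells as low control.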
# CHT inh conf = confirmation of human choline transporter CHT inhibitors; shares compounds with CHT inh; CHT-expressing cells, choline membrane potential dye; LV-to-AA substituted CHT, HEK293 cells; CHT activity remaining % of control (stronger effect = lower value), % at 10 µM; hit rate 70% among 2,400; AID 493221;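 active means choline transporter activity left, mean of duplicates at 10 µM, below buffer-only control mean minus 3 SD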;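 further: depolarization triggered by choline at its EC90 following an EC20 pre-addition; 0% = hemicholinium-3 full block and 100% = buffer-only control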
# HEK293 MPD ctr = CHT inhibitor counter-screen hit in parental HEK293 cells; shares compounds with CHT inh; membrane potential dye, choline response; active = decrease or increase beyond buffer ±3SD; membrane potential ratio readout (active if shifted either direction beyond buffer ±3SD; no single direction) at 10 µM; hit rate 4% among 2,400; AID 493222;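 further: parental cells lack the transporter so any hit is non-specific; ratio is peak minus trough fluorescence over baseline after EC90 choline challenge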
# * hit, by the source's call; i = inactive; · = no result given.
SMILES,GalR3 antag,CHT allo act,NR2E3 ag-1,CHT inh,NR2F2 inh,NR2E3 ag-2,CHT inh conf,HEK293 MPD ctr
CCN(CC)C(=O)c1ccc(COc2ccccc2Br)o1,-3.0,i,7.1,-8.15*,-14.7,2.6,57.7%*,i
COc1ccc(S(=O)(=O)N2CCC(C(=O)N3CCc4ccccc4C3)CC2)cc1,-5.3,i,-4.2,-5.78*,11.3,1.0,48.6%*,i
COc1ccc(-n2ccnc2SCC(=O)NO)cc1,3.6,i,14.6,-5.3*,14.5,0.7,i,i
Cc1cc(C)cc(-n2ncc3c2CCCC3NC(=O)c2cc(C)n(C)n2)c1 (stereo not given),-0.7,i,-17.1,i,7.5,-0.1,·,·
CC(=O)CCCCn1cnc2c1c(=O)n(C)c(=O)n2C,·,i,·,i,·,-0.7,·,·
CN(/N=C/c1ccc([N+](=O)[O-])o1)c1ccccc1,-4.8,i,-14.3,-5.75*,-10.1,-3.7,50.4%*,i
COc1ccc(C2(C(=O)Nc3ccc(S(=O)(=O)Nc4nc(C)cc(C)n4)cc3)CCCC2)cc1OC,-10.2,i,10.5,-7.7*,-3.0,2.4,28.6%*,i
Cn1c(=O)c(Nc2ccc(O)cc2)c2c3c(cccc31)C(=O)c1ccccc1-2,3.0,i,20.8,-16.5*,-16.5,1.4,9.4%*,i
O=c1cc(-c2ccccc2)oc2ccc(O)cc12,-7.3,i,-94.4,i,-30.5,-5.3,·,·
Cc1ccccc1C(=O)N1CCCN(C(=O)c2ccccc2C)CC1,-1.6,i,3.4,-6.81*,-18.3,3.2,i,i
O=C(CSc1ccc(-c2nc3ccccc3[nH]2)cn1)Nc1ccc(S(=O)(=O)NC2CC2)cc1,0.2,i,-23.5,-5.72*,-2.5,-1.7,i,i
CC1Cc2nc(SCC(=O)Nc3nc4ccccc4s3)n(C)c(=O)c2S1 (stereo not given),-1.9,i,14.6,-5.07*,12.3,2.2,i,i
COC(=O)[C@]12C[C@H](CC(=O)NCCC(C)C)C(=O)N(Cc3ccc4c(c3)OCO4)C1=C[C@H](C(C)C)O[C@@H]2C1CC1,·,·,·,·,-8.6,·,·,·
O=[N+]([O-])c1ccc2nc(COCc3nc4ccccc4[nH]3)[nH]c2c1,·,·,·,·,-60.8,·,·,·
COc1ccc(N2C(=O)CC(N(Cc3ccco3)C(=O)CCC(=O)O)C2=O)cc1 (stereo not given),-1.8,i,6.0,-6.36*,15.5,5.7,i,i
CCCCCc1nc2sc3c(c2c(=O)n1NC(=O)c1ccc([N+](=O)[O-])cc1)CC(C)(C)OC3,-4.3,i,46.4,-12.2*,6.8,4.0,28.3%*,i
CCn1c(COc2ccc(Cl)cc2)nnc1SCC(=O)Nc1ccc(Oc2ccccc2)cc1,·,·,·,·,33.6,·,·,·
Cc1ccc(-c2nnc(N3CCCCC3)c3ccccc23)cc1S(=O)(=O)N1CCN(C)CC1,-5.9,i,-10.2,-7.27*,3.6,-4.0,41.9%*,i
O=C(c1cnn(-c2ccccc2)c1)c1cc(Br)ccc1O,-6.2,·,10.6,·,16.7,3.9,·,·
COc1ccc(Cn2c(NC(=O)c3ccccc3)nc(Cc3ccccc3)c2-c2ccccc2)c(OC)c1,·,·,·,·,-5.7,·,·,·
CC(=O)NCC(=O)NC1CCCc2c1cnn2-c1ccc(C(C)(C)C)cc1 (stereo not given),-10.8,i,12.3,i,6.0,-0.5,·,·
O=C1CSC(=S)N1/N=C/c1c(F)cccc1F,-6.8,i,-7.0,-5.58*,6.2,1.4,70.9%*,i
CCN1CCN(C(=O)c2ccc3nc(-c4ccccc4)c(-c4ccccc4)nc3c2)CC1,-4.4,i,1.9,-7.02*,-10.8,1.3,22.0%*,i
COc1ccc(-c2cc(=O)c3cc(O)ccc3o2)cc1,-2.1,i,-110.2,-7.28*,-29.1,4.2,41.1%*,i
Cc1ccc(N(C)c2nc(N)nc(N)c2N=O)cc1,-7.1,·,·,·,4.9,·,·,·
SMILES,GalR3 antag,CHT allo act,NR2E3 ag-1,CHT inh,NR2F2 inh,NR2E3 ag-2,CHT inh conf,HEK293 MPD ctr
CSc1cnc2c(=O)n(C)c(=O)[nH]c2n1,0.7,i,14.7,i,-19.7,0.1,·,·
O=C(CSc1ncnc2c1oc1ccccc12)Nc1cccc(F)c1,-1.5,i,-44.9,i,2.3,0.7,·,·
CC(=O)N1c2ccc(S(=O)(=O)NCCC(=O)NC3CCCC(C)C3C)cc2CC1C (stereo not given),-7.2,i,12.7,-6.77*,-3.2,-0.8,38.0%*,i
Cc1c(Br)c(C(F)(F)F)nn1CC(=O)NCc1ccco1,-6.9,i,-8.4,-7.75*,-17.2,5.8,i,i
C[C@H]1[C@H](c2ccccc2)OC(O)([C@H](Cc2ccccc2)NC(=O)OC(C)(C)C)CN1C (stereo not given in full),·,·,·,·,17.6,·,·,·
O=C(Nc1ccc(Br)cc1)OCCCN1CCC2(CCCCC2)C1=O,·,·,·,·,29.1,·,·,·
Cc1cc(C)n2nc(CNS(=O)(=O)c3ccc(C)c(C)c3)nc2n1,·,i,2.5,-6.93*,9.3,-1.3,i,i
COC(=O)C1=C(CS(=O)(=O)c2ccccc2)NC(=O)NC1c1ccccc1 (stereo not given),-10.0,i,-20.8,i,8.1,-1.8,·,·
CCOc1ccc(CCNC(=O)c2cc(-c3ccccc3)c(N3CCOCC3)s2)cc1OC,·,·,·,·,34.8,·,·,·
O=C(N[C@@H]1C[C@@H]2O[C@@H](CO)CC[C@@H]2O[C@@H]1CCc1ccc(-c2ccccc2)cc1)c1cnccn1,·,·,·,·,0.2,·,·,·
COc1ccc(C)cc1Nc1nc(N)c2ccccc2n1,-10.9,i,-35.6,-13.4*,4.6,2.8,41.5%*,i
COc1ccc(C(CCN2CCCC2)c2c(OC)cc(OC)c3c(-c4ccccc4)cc(=O)oc23)cc1 (stereo not given),-1.3,i,6.4,-5.18*,-8.8,-3.9,51.3%*,i
CCN(CC)CCNC(=O)c1cn(CC)c2ccc(S(=O)(=O)N3CCc4ccccc4C3)cc2c1=O,-0.8,i,-3.9,-8.09*,-9.9,0.2,28.4%*,i

# Screening results deposited in PubChem BioAssay by several laboratories.
